Test results from ChEMBL document CHEMBL1255437, “Involvement of the beta subunit of RNA polymerase in resistance to streptolydigin and streptovaricin in the producer organisms Streptomyces lydicus and Streptomyces spectabilis” (2010).
Values after ≈ are worked out from the molar mass of the structure shown.

Assays:
[1] = tested on: Streptomyces lydicus; assay: Antimicrobial activity against Streptomyces lydicus NRRL 2433 after 5 to 7 days; format: functional
Method in brief: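 Spore suspensions replica-plated with a plate replicator onto Bennet's agar plates containing a range of streptolydigin and streptovaricin concentrations. Plates incubated 5 to 7 days at 30°C. MIC scored as growth inhibition on the solid medium. Strain NRRL2433 is the streptolydigin producer.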

[2] = tested on: Streptomyces albus; assay: Antimicrobial activity against transconjugant Streptomyces albus J1074 after 5 to 7 days; format: functional
Method in brief: (§1)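 MIC by agar dilution. Spore suspensions were replica plated with a plate replicator onto Bennet's agar containing a range of streptolydigin or streptovaricin concentrations, then incubated 5 to 7 days at 30°C. Recombinant S. albus strains carried pEM4T-derived plasmids introduced by conjugation from E. coli ET12567(pUB307); producer strains and host S. albus J1074 were tested the same way.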

[3] = tested on: Streptomyces albus; assay: Antimicrobial activity against transconjugant Streptomyces albus carrying pEM4T after 5 to 7 days; format: functional; method in brief: as §1
[4] = tested on: Streptomyces albus; assay: Antimicrobial activity against transconjugant Streptomyces albus carrying pEM4T-Abeta after 5 to 7 days; format: functional; method in brief: as §1
[5] = tested on: Streptomyces albus; assay: Antimicrobial activity against transconjugant Streptomyces albus carrying pEM4T-Lbeta after 5 to 7 days; format: functional; method in brief: as §1
[6] = tested on: Streptomyces albus; assay: Antimicrobial activity against transconjugant Streptomyces albus carrying pEM4T-Lbeta' after 5 to 7 days; format: functional; method in brief: as §1
[7] = tested on: Streptomyces albus; assay: Antimicrobial activity against transconjugant Streptomyces albus carrying pEM4T-CALbeta after 5 to 7 days; format: functional; method in brief: as §1
[8] = tested on: Streptomyces albus; assay: Antimicrobial activity against transconjugant Streptomyces albus carrying pEM4T-Lbeta100 with RNA polymerase beta subunit T458N mutant after 5 to 7 days; format: functional; method in brief: as §1
[9] = tested on: Streptomyces albus; assay: Antimicrobial activity against transconjugant Streptomyces albus carrying pEM4T-Lbeta101 with RNA polymerase beta subunit L485F mutant after 5 to 7 days; format: functional; method in brief: as §1
[10] = tested on: Streptomyces albus; assay: Antimicrobial activity against transconjugant Streptomyces albus carrying pEM4T-Lbeta102 with RNA polymerase beta subunit D486E mutant after 5 to 7 days; format: functional; method in brief: as §1
[11] = tested on: Streptomyces albus; assay: Antimicrobial activity against transconjugant Streptomyces albus carrying pEM4T-Lbeta103 with RNA polymerase beta subunit L555V mutant after 5 to 7 days; format: functional; method in brief: as §1
[12] = tested on: Streptomyces albus; assay: Antimicrobial activity against transconjugant Streptomyces albus carrying pEM4T-Lbeta104 with RNA polymerase beta subunit F593Y mutant after 5 to 7 days; format: functional; method in brief: as §1
[13] = tested on: Streptomyces albus; assay: Antimicrobial activity against transconjugant Streptomyces albus carrying pEM4T-Lbeta105 with RNA polymerase beta subunit S624A mutant after 5 to 7 days; format: functional; method in brief: as §1
[14] = tested on: Streptomyces albus; assay: Antimicrobial activity against transconjugant Streptomyces albus carrying pEM4T-Lbeta106 with RNA polymerase beta subunit A636S mutant after 5 to 7 days; format: functional; method in brief: as §1
[15] = tested on: Streptomyces albus; assay: Antimicrobial activity against transconjugant Streptomyces albus carrying pEM4T-Lbeta107 with RNA polymerase beta subunit L485F/D486E mutant after 5 to 7 days; format: functional; method in brief: as §1
[16] = tested on: Streptomyces albus; assay: Antimicrobial activity against transconjugant Streptomyces albus carrying pEM4T-Lbeta108 with RNA polymerase beta subunit F593Y/M594L mutant after 5 to 7 days; format: functional; method in brief: as §1
[17] = tested on: Streptomyces albus; assay: Antimicrobial activity against transconjugant Streptomyces albus carrying pEM4T-Abeta201 with RNA polymerase beta subunit F484L mutant after 5 to 7 days; format: functional; method in brief: as §1
[18] = tested on: Streptomyces albus; assay: Antimicrobial activity against transconjugant Streptomyces albus carrying pEM4T-Abeta202 with RNA polymerase beta subunit E485D mutant after 5 to 7 days; format: functional; method in brief: as §1
[19] = tested on: Streptomyces albus; assay: Antimicrobial activity against transconjugant Streptomyces albus carrying pEM4T-Abeta203 with RNA polymerase beta subunit F484L/E485D mutant after 5 to 7 days; format: functional; method in brief: as §1
[20] = tested on: Streptomyces albus; assay: Antimicrobial activity against transconjugant Streptomyces albus carrying pEM4T-Sbeta102 with RNA polymerase beta subunit S475A mutant after 5 to 7 days; format: functional; method in brief: as §1
[21] = tested on: Streptomyces albus; assay: Antimicrobial activity against transconjugant Streptomyces albus carrying pEM4T-Sbeta103 with RNA polymerase beta subunit T638K mutant after 5 to 7 days; format: functional; method in brief: as §1
[22] = tested on: Streptomyces albus; assay: Antimicrobial activity against transconjugant Streptomyces albus carrying pEM4T-Sbeta104 with RNA polymerase beta subunit A639S mutant after 5 to 7 days; format: functional; method in brief: as §1
[23] = tested on: Streptomyces albus; assay: Antimicrobial activity against transconjugant Streptomyces albus carrying pEM4T-Sbeta105 with RNA polymerase beta subunit N474S/S475A mutant after 5 to 7 days; format: functional; method in brief: as §1
[24] = tested on: Streptomyces albus; assay: Antimicrobial activity against transconjugant Streptomyces albus carrying pEM4T-Sbeta204 with RNA polymerase beta subunit L463I mutant after 5 to 7 days; format: functional; method in brief: as §1
[25] = tested on: Streptomyces albus; assay: Antimicrobial activity against transconjugant Streptomyces albus carrying pEM4T-Sbeta205 with RNA polymerase beta subunit S470N mutant after 5 to 7 days; format: functional; method in brief: as §1
[26] = tested on: Streptomyces albus; assay: Antimicrobial activity against transconjugant Streptomyces albus carrying pEM4T-Sbeta206 with RNA polymerase beta subunit A471S mutant after 5 to 7 days; format: functional; method in brief: as §1
[27] = tested on: Streptomyces albus; assay: Antimicrobial activity against transconjugant Streptomyces albus carrying pEM4T-Sbeta after 5 to 7 days; format: functional; method in brief: as §1
[28] = tested on: Streptomyces albus; assay: Antimicrobial activity against transconjugant Streptomyces albus carrying pEM4T-Sbeta' after 5 to 7 days; format: functional; method in brief: as §1
[29] = tested on: Streptomyces albus; assay: Antimicrobial activity against transconjugant Streptomyces albus carrying pEM4T-CASbeta after 5 to 7 days; format: functional; method in brief: as §1
[30] = tested on: Streptomyces albus; assay: Antimicrobial activity against transconjugant Streptomyces albus carrying pEM4T-Sbeta100 with RNA polymerase beta subunit I467L mutant after 5 to 7 days; format: functional; method in brief: as §1
[31] = tested on: Streptomyces albus; assay: Antimicrobial activity against transconjugant Streptomyces albus carrying pEM4T-Sbeta101 with RNA polymerase beta subunit N474S mutant after 5 to 7 days; format: functional; method in brief: as §1
[32] = tested on: Streptomyces albus; assay: Antimicrobial activity against transconjugant Streptomyces albus carrying pEM4T-Abeta207 with RNA polymerase beta subunit S470N/A471S mutant after 5 to 7 days; format: functional; method in brief: as §1
[33] = tested on: Streptomyces spectabilis; assay: Antimicrobial activity against Streptomyces spectabilis NRRL 2494 after 5 to 7 days

Compound | MIC [20] [µg/mL] | MIC [21] [µg/mL] | MIC [22] [µg/mL] | MIC [23] [µg/mL] | MIC [24] [µg/mL] | MIC [25] [µg/mL] | MIC [26] [µg/mL] | MIC [27] [µg/mL] | MIC [28] [µg/mL] | MIC [29] [µg/mL] | MIC [30] [µg/mL] | MIC [31] [µg/mL] | MIC [32] [µg/mL] | MIC [33] [µg/mL] | other results
CNC(=O)[C@@H](C)[C@H]1C(=O)/C(=C(O)/C=C/C(C)=C/[C@@H](C)[C@H]2O[C@@]3(C)O[C@H](C=C[C@@]34CO4)[C@@H]2C)C(=O)N1[C@@H]1CC[C@H](O)[C@H](C)O1 [STREPTOLYDIGIN] |  |  |  |  |  |  |  |  |  |  |  |  |  |  | MIC [1]: > 200 µg/mL; MIC [2]: 1 µg/mL (≈ 1.66 µM); MIC [3]: 1 µg/mL (≈ 1.66 µM); MIC [4]: 1 µg/mL (≈ 1.66 µM); MIC [5]: 20 µg/mL (≈ 33.3 µM); MIC [6]: 1 µg/mL (≈ 1.66 µM); MIC [7]: 20 µg/mL (≈ 33.3 µM); MIC [8]: 20 µg/mL (≈ 33.3 µM); MIC [9]: 1 µg/mL (≈ 1.66 µM); MIC [10]: 10 µg/mL (≈ 16.6 µM); MIC [11]: 1 µg/mL (≈ 1.66 µM); MIC [12]: 10 µg/mL (≈ 16.6 µM); MIC [13]: 20 µg/mL (≈ 33.3 µM); MIC [14]: 10 µg/mL (≈ 16.6 µM); MIC [15]: 1 µg/mL (≈ 1.66 µM); MIC [16]: 1 µg/mL (≈ 1.66 µM); MIC [17]: 6 µg/mL (≈ 9.99 µM); MIC [18]: 1 µg/mL (≈ 1.66 µM); MIC [19]: 9 µg/mL (≈ 15 µM)
CO[C@H]1/C=C/O[C@@]2(C)Oc3c(C)c(O)c4c(O)c(c(/C=N/N5CCN(C)CC5)c(O)c4c3C2=O)NC(=O)/C(C)=C\C=C\[C@H](C)[C@H](O)[C@@H](C)[C@@H](O)[C@@H](C)[C@H](OC(C)=O)[C@@H]1C [RIFAMPIN] | 40 (≈ 48.6 µM) | 20 (≈ 24.3 µM) | 40 (≈ 48.6 µM) | 5 (≈ 6.08 µM) | 5 (≈ 6.08 µM) | 5 (≈ 6.08 µM) | 5 (≈ 6.08 µM) | 40 (≈ 48.6 µM) | 5 (≈ 6.08 µM) | 40 (≈ 48.6 µM) | 40 (≈ 48.6 µM) | 5 (≈ 6.08 µM) | 40 (≈ 48.6 µM) | > 40 | 
COC(=O)[C@@H]1[C@H](O)[C@H](C)[C@H](O)[C@H](C)/C=C\C=C(/C)C(=O)Nc2c(C)c(OC(C)=O)c3c(c2O)C(=O)C(C)=C2OCOC(=C23)/C(C)=C/[C@@](C)(O)[C@H](O)[C@@H](C)[C@H]1O [STREPTOVARICIN] | 200 (≈ 260 µM) | 200 (≈ 260 µM) | 200 (≈ 260 µM) | 70 (≈ 90.9 µM) | 70 (≈ 90.9 µM) | 80 (≈ 104 µM) | 80 (≈ 104 µM) | 200 (≈ 260 µM) | 70 (≈ 90.9 µM) | 200 (≈ 260 µM) | 200 (≈ 260 µM) | 200 (≈ 260 µM) | 200 (≈ 260 µM) | > 200 | 
